Nine compounds from ChEMBL document CHEMBL1811795, “Photolabile ubiquinone analogues for identification and characterization of quinone binding sites in proteins” (Bioorg Med Chem, 2010) can be followed below.

Calls of active or inactive are those of the source. No cut-off for these calls is given here. A value given as a limit tells only on which side of the number the result lay.

For data set [1], the system named is Bacillus subtilis. As to the kind of experiment: Inhibition of photo labeled detergent solubilized succinate:ubiquinone oxidoreductase activity in Bacillus subtilis measured in dark. In outline: (§1)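 Purified Complex II (5 µM, detergent) with 10–75 µM azidoquinone in 50 mM potassium phosphate, 1 mM EDTA, pH 7.4, illuminated on ice with mid-wavelength UV at 7 cm; timed aliquots held dark on ice. SQR activity then measured within 1 h by DCPIP reduction with Q1 as acceptor.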

In data set [2] the test system is Rhodobacter capsulatus. As to the kind of experiment: Activity of Rhodobacter capsulatus NADH-ubiquinone oxidoreductase. Put shortly: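 R. capsulatus membranes (aerobic, dark, 32 °C growth) assayed for NADH:quinone reductase at 25 °C: 50 mM Tris–Cl pH 8, 10 mM KCl, 5 mM MgCl2, 0.2 µg/mL gramicidin A, 150 µM NADH. Quinone varied 0.2–3 Km; Michaelis–Menten fit of initial rates gives apparent Km and Vmax. NADH oxidation read at 340 nm.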

The test system of data set [3] is Escherichia coli. As to the kind of experiment: Activity of Escherichia coli WrbA. Put shortly:
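Purified E. coli WrbA in 20 mM potassium phosphate pH 7.2, room temperature, with 100 µM FMN, 200 µM NADH and 200 µM quinone; NADH oxidation followed at 340 nm; Vmax reported.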

For data set [4], the system named is Bacillus subtilis. The data set can be described thus: Activity of Bacillus subtilis Succinate-ubiquinone oxidoreductase. In outline:
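Purified detergent-solubilized B. subtilis Complex II ([…]): succinate-driven DCPIP reduction followed at 600 nm, 20 mM succinate, quinone (50 mM as printed) as primary acceptor, 50 mM potassium phosphate pH 7.4 with 1 mM KCN and 0.1 mM EDTA, room temperature, started by quinone; Vmax reported.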

The subject of data set [5] is Bacillus subtilis. As to the kind of experiment: Inhibition of Bacillus subtilis Succinate-ubiquinone oxidoreductase using Q1 as substrate. Put shortly:
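Purified B. subtilis Complex II (from a strain overproducing it, solubilised in dodecylmaltoside), 5 µM, in 50 mM potassium phosphate, 1 mM EDTA, pH 7.4. Illuminated on ice with mid-wavelength UV at 7 cm, with 10–75 µM azidoquinone. Samples held dark on ice, then assayed within 1 h: succinate:Q1 reductase, read as DCPIP reduction at 600 nm, room temperature.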

Data set [6] relates to Rhodobacter capsulatus. As to the kind of experiment: Inhibition of Rhodobacter capsulatus NADH-ubiquinone oxidoreductase using Q1 as substrate.
Data set [7] concerns Rhodobacter capsulatus. The data set can be described thus: Inhibition of Rhodobacter capsulatus NADH-ubiquinone oxidoreductase using AzQ0 as substrate.
For data set [8], the system named is Rhodobacter capsulatus. The data set can be described thus: Inhibition of Rhodobacter capsulatus NADH-ubiquinone oxidoreductase using AzQ1 as substrate.
For data set [9], the system named is Rhodobacter capsulatus. The data set can be described thus: Inhibition of Rhodobacter capsulatus NADH-ubiquinone oxidoreductase using DAzB as substrate.
Data set [10] deals with Rhodobacter capsulatus. The data set can be described thus: Inhibition of Rhodobacter capsulatus NADH-ubiquinone oxidoreductase using DMB as substrate.
The test system of data set [11] is Rhodobacter capsulatus. As to the kind of experiment: Inhibition of Rhodobacter capsulatus NADH-ubiquinone oxidoreductase using Q0 as substrate.
In data set [12] the test system is Rhodobacter capsulatus. The data set can be described thus: Inhibition of NADH:Q1 reductase activity of Rhodobacter capsulatus NADH-ubiquinone oxidoreductase at 20 uM. The following applies: TDE = time-dependent effect. Put shortly: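 Membranes in Buffer A (50 mM Bis–Tris propane pH 6.8, 20 mM KCl, 10 mM MgCl2) at 1 mg/mL protein, preincubated 5 min dark with ~20 µM azidoquinone, UV-illuminated up to 10 min at 7 cm, 4 °C. NADH:Q1 reductase then read at 340 nm, 25 °C, pH 8.0 Tris–Cl with 5 mM KCN, 100 µM Q1, 150 µM NADH.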

Data set [13] deals with Rhodobacter capsulatus. The data set can be described thus: Activity of Rhodobacter capsulatus NADH-ubiquinone oxidoreductase at 50 uM UV-illuminated compound. In outline:
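R. capsulatus membranes incubated with 50 µM previously UV-illuminated azidoquinone, then NADH:O2 reductase (NADH oxidase) activity measured. Runs without additions and with the unmodified quinone were done in parallel.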

Data set [14] concerns Rhodobacter capsulatus. As to the kind of experiment: Inhibition of NADH:ferricyanide reductase activity of Rhodobacter capsulatus NADH-ubiquinone oxidoreductase at 20 uM after 20 mins of UV-illumination.
The subject of data set [15] is Rhodobacter capsulatus. The data set can be described thus: Activity of Rhodobacter capsulatus NADH-ubiquinone oxidoreductase at 50 uM post UV-illuminated compound.
The nature of data set [16]: Photo stability of the compound assessed as decomposition at 500 uM after 10 mins of UV-illumination. The data set is classed as physicochemical.
The test system of data set [17] is Bacillus subtilis. As to the kind of experiment: Inhibition of Bacillus subtilis Succinate-ubiquinone oxidoreductase using AzQ0 as substrate. Put shortly:
(§2)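 Succinate:quinone reductase of purified B. subtilis Complex II, read as DCPIP reduction at 600 nm. Conditions: 20 mM succinate, 50 mM potassium phosphate pH 7.4, 1 mM KCN, 0.1 mM EDTA, room temperature, quinone starting the reaction. HQNO added at 10 µM final; percent inhibition recorded.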

Data set [18] relates to Escherichia coli. As to the kind of experiment: Inhibition of photo labeled Escherichia coli WrbA activity at 50 uM. The following applies: TDE = time-dependent effect. In outline:
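WrbA (10 µM) with 50 µM azidoquinone in 20 mM potassium phosphate pH 7.2, on ice, under mid-wavelength UV light at 7 cm; aliquots taken over time and kept dark on ice. Activity then read within 1 h as NADH oxidation at 340 nm with 100 µM FMN, 200 µM NADH and 200 µM quinone.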

The subject of data set [19] is Bacillus subtilis. As to the kind of experiment: Inhibition of photo labeled detergent solubilized succinate:ubiquinone oxidoreductase activity of respiratory chain in Bacillus subtilis after 5 mins of UV-illumination. In outline:
as §1

Data set [20] concerns Rhodobacter capsulatus. As to the kind of experiment: Inhibition of NADH:Q1 reductase activity of Rhodobacter capsulatus NADH-ubiquinone oxidoreductase at 20 uM after 5 mins of UV-illumination in presence of 5 uM NADH. Put shortly: (§3)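 R. capsulatus membranes, 1 mg/mL protein in Bis–Tris propane buffer pH 6.8, preincubated 5 min in the dark with about 20 µM azidoquinone. Then illuminated with mid-wavelength UV at 7 cm, 4 °C, in a quartz cuvette. Where stated, 5 µM NADH was added (with KCN) before illumination. NADH:Q1 reductase assayed straight after: 340 nm, 25 °C, Tris–Cl pH 8.0, 5 mM KCN, 100 µM Q1, 150 µM NADH, gramicidin.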

Data set [21] concerns Rhodobacter capsulatus. The data set can be described thus: Inhibition of NADH:Q1 reductase activity of Rhodobacter capsulatus NADH-ubiquinone oxidoreductase at 20 uM after 5 mins of UV-illumination. In outline: as §3
The test system of data set [22] is Bacillus subtilis. As to the kind of experiment: Inhibition of Bacillus subtilis Succinate-ubiquinone oxidoreductase using Q0 as substrate. Put shortly: as §2

Turning to `COC1=C(OC)C(=O)C(CC=C(C)C)=C(C)C1=O`, the inhibition result with Bacillus subtilis [1] was “inactive”. In the data set on Rhodobacter capsulatus [2], the Km was 23 µM and the Vmax came to 0.67 µmol/min/mg. In addition, in the data set on Escherichia coli [3], the Vmax (microM/min/mg) is < 10. Also, the Vmax (microM/min/mg) in the data set on Bacillus subtilis [4] was 2.52. The Imax with Bacillus subtilis [5] came to 90%.

In the case of `C/C=C(\C)[C@H](O)[C@H](C)/C=C(C)/C=C/C/C(C)=C/Cc1nc(OC)c(OC)c(O)c1C`, the Imax with Rhodobacter capsulatus [6] stood at 73%; in the data set with Rhodobacter capsulatus [7], 68%; in the data set with Rhodobacter capsulatus [8], 79%; in the data set with Rhodobacter capsulatus [9] it was 71%; in the data set on Rhodobacter capsulatus [10], 75%; in the data set with Rhodobacter capsulatus [11], 68%.

With `COC1=C(OC)C(=O)C(CCCCCN=[N+]=[N-])=C(C)C1=O`, the inhibition entry in the data set on Bacillus subtilis [1] and with Rhodobacter capsulatus [14] was “inactive” throughout. The Km in the data set with Rhodobacter capsulatus [2] was 21 µM. Moreover, in the data set with Rhodobacter capsulatus [2], the maximal velocity (Vmax) worked out at 0.35 µmol/min/mg. In addition, the inhibition entry in the data set with Rhodobacter capsulatus [12] is “tde”; with Rhodobacter capsulatus [13] it was 20%. Besides, the Vmax (microM/min/mg) in the data set with Bacillus subtilis [4] was found to be 2.57.

Turning to `CC1=CC(=O)C(N=[N+]=[N-])=C(C)C1=O`, the inhibition entry in the data set on Bacillus subtilis [1] and in the data set on Rhodobacter capsulatus [15] was “inactive” throughout. Further, in the data set with Rhodobacter capsulatus [2], the Michaelis constant (Km) was determined as 86 µM. Also, the Vmax with Rhodobacter capsulatus [2] stood at 0.59 µmol/min/mg. Further, the Vmax (microM/min/mg) in the data set on Escherichia coli [3] came to 464; in the data set with Bacillus subtilis [4], 4.72. Besides, the Stability result in data set [16] is “Unstable”.

In the case of `CC1=CC(=O)C=C(C)C1=O`, the inhibition entry with Bacillus subtilis [1] was “inactive”. Further, in the data set with Rhodobacter capsulatus [2], the Michaelis constant (Km) was 100 µM and the maximal velocity (Vmax) came out at 0.35 µmol/min/mg. Also, the Vmax (microM/min/mg) in the data set on Escherichia coli [3] came out at 546. For the same compound, the Vmax (microM/min/mg) in the data set with Bacillus subtilis [4] is 3.99.

In the data set with Bacillus subtilis [17], `COC1=C(OC)C(=O)C(N=[N+]=[N-])=C(C)C1=O` had an Imax of 89%. Besides, the inhibition result in the data set on Bacillus subtilis [1] was “inactive”. Also, in the data set with Rhodobacter capsulatus [2], the Km was 52 µM. Moreover, the maximal velocity (Vmax) in the data set on Rhodobacter capsulatus [2] turned out to be 0.58 µmol/min/mg. Also, the Vmax (microM/min/mg) in the data set with Escherichia coli [3] was determined as 724; with Bacillus subtilis [4], 3.72. Besides, the inhibition entry was “tde” in the data set on Escherichia coli [18] and 20% in the data set with Rhodobacter capsulatus [13]. Moreover, the inhibition result with Bacillus subtilis [19] was “Active”. In addition, the Stability result in [16] is recorded as “Stable”.

For the compound `[N-]=[N+]=NC1=CC(=O)C=CC1=O`, the inhibition entry in the data set with Rhodobacter capsulatus [20] and with Rhodobacter capsulatus [21] was “Active” in each case.

As to `C=C(C)[C@H]1Cc2c(ccc3c2O[C@@H]2COc4cc(OC)c(OC)cc4[C@@H]2C3=O)O1`, the Imax in the data set with Rhodobacter capsulatus [6] stood at 68%; in the data set with Rhodobacter capsulatus [7], 53%; in the data set on Rhodobacter capsulatus [8], 79%; in the data set on Rhodobacter capsulatus [9], 53%; in the data set on Rhodobacter capsulatus [10], 63%; in the data set with Rhodobacter capsulatus [11], 48%.

With `COC1=C(OC)C(=O)C(C)=CC1=O`, the inhibition entry in the data set with Bacillus subtilis [1] was “inactive”. The compound also returned an Imax with Bacillus subtilis [22] of 88%. In the data set on Rhodobacter capsulatus [2], the Km was 75 µM and the Vmax was found to be 0.37 µmol/min/mg. The Vmax (microM/min/mg) in the data set with Escherichia coli [3] stood at 684. Besides, the Vmax (microM/min/mg) with Bacillus subtilis [4] worked out at 2.19.

The inhibition is how much of the control response was suppressed. The Km is the concentration of substrate that gives half-maximal velocity. One may read the Vmax as the top rate of the reaction or transport when substrate is in excess.
